Results reported in publication PMC2233905 (The Journal of General Physiology, 2004).
Each block holds one compound with its values, some of them ahead of it.

Tests used:
[1] = test system: K^+ current of rat sympathetic neurons; conditions: cited from earlier work
[2] = biological target: T1, hEag1 channels (Homo sapiens, UniProt O95259); assay: Outside-out patch recordings of hEag1 currents; format: cell-based
T1 sequence (O95259 1-989): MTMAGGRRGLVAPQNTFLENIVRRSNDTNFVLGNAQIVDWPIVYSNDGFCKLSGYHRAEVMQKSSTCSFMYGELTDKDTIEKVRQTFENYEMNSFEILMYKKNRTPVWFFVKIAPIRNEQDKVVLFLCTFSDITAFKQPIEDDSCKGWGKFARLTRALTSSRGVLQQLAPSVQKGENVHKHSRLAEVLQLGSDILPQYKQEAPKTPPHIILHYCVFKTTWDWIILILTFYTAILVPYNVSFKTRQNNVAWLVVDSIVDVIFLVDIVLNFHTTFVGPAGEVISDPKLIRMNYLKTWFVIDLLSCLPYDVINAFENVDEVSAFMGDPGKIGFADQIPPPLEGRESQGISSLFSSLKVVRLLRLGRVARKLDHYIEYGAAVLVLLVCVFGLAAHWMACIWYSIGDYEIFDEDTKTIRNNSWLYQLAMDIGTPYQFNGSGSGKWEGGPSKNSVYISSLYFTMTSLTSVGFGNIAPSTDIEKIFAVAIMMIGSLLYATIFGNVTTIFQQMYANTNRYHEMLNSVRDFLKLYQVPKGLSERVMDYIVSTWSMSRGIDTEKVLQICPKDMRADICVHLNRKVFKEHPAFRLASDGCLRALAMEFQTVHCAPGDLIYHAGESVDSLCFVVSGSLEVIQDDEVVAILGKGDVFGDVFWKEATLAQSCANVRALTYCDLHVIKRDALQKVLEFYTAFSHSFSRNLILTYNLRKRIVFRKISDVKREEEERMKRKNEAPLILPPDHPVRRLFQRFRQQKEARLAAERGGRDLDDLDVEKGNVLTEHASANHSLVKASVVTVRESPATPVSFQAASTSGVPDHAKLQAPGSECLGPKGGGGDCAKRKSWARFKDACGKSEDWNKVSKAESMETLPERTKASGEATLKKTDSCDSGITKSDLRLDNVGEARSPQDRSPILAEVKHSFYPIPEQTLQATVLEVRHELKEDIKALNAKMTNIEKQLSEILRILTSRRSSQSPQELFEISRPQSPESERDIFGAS
How it was run: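 Outside-out patches from hEag1-expressing cells at room temperature. Successive 6-s recordings at 80 mV; drug applied to the extracellular face for 2.5 s, then removed. Currents were divided point-wise by control traces, and the time course was fitted with a single exponential to give the block or equilibration time constant and the steady-state fraction blocked.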

[3] = biological target: T1, hEag1 channels; assay: Whole-cell patch-clamp of hEag1 currents in stably transfected HEK-293 cells; format: cell-based
[4] = Ionization: pKa and calculated protonated fractions; format: physicochemical
How it was run: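 Fractions of unprotonated, monoprotonated and diprotonated test compound were calculated from its two pKa values at pH 6.4, 7.4 and 8.4. The diprotonated percentage was 100 × [H+]2 divided by the summed-species denominator. Protonated fractions in the pH 7.4 recording solution were predicted the same way.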

[5] = biological target: T1, hEag1 channels; assay: Cell-attached patch recordings of hEag1 currents, drug in bath; format: cell-based; conditions: 140 mM external K+, 60 mV
How it was run: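 hEag1-expressing cells grown 24–72 h on poly-L-lysine-coated coverslips; cell-attached patches at room temperature. Bath held 140 mM K+; pipette held control external solution (160 NaCl, 2.5 KCl, 2 CaCl2, 1 MgCl2, 10 HEPES, pH 7.4) without glucose. 1-s steps to 60 mV from −70 mV were recorded before, during and after washout of bath-applied drug.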

[6] = biological target: T1, hEag1 channels; assay: Inside-out patch recordings of hEag1 currents; format: cell-based
How it was run: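 Inside-out patches from hEag1-expressing cells at room temperature. Pipette: 145 NaCl, 5 KCl, 3 CaCl2, 1 MgCl2, 10 HEPES/NaOH pH 7.4. Successive 6-s pulses at 80 mV with drug applied for 2.5 s. Current ratios to preapplication traces were fitted with a single exponential to give the block time constant.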

[7] = test system: melanoma cells; conditions: ref Gavrilova-Ruch et al., 2002; cited from earlier work
[8] = 10 μM imipramine or 1 μM astemizole
[9] = 200 μM internal TEA, 80 mV, 10 μM imipramine or 1 μM astemizole
[10] = control, 80 mV, 10 μM imipramine or 1 μM astemizole

Compound: C[N+](C)(C)CCC=C1c2ccccc2CCc2ccccc21 [N-methyl-amitriptyline]
effect on whole-cell K+ current when included in the patch pipette ([1]; 50 μM in pipette, ref Wooltorton and Mathie (1995)): does not inhibit

Compound: CN(C)CCC=C1c2ccccc2CCc2ccccc21 [amitriptyline]
current blocked ([1]; 50 μM, ref Wooltorton and Mathie, 1995): ~90%

effect on current, applied to the extracellular side in outside-out patches ([2]; 5 μM, external and internal pH 7.4): virtually no effect
Compound: C[N+](C)(C)CCCN1c2ccccc2CCc2ccccc21.[I-] [N-methyl-imipramine, N-methyl-imipramine iodide]

hEag1 current blocked ([3]; 80 mV, 200 μM in the internal solution (unpublished data)): ~50%
hEag1 current blocked ([3]; 80 mV, 7 mM in the external solution (unpublished data)): ~50%
Compound: CC[N+](CC)(CC)CC [TEA]

protonated fraction ([4]; pH 6.0): 99.97%
predicted protonated fraction ([4]; pH 7.4 recording solution): 99%
block of channels in cell-attached patches by bath application [5]: blocked
voltage dependence of block [3]: strongly voltage dependent
k of exponential fit to τclose(V) (tail current deactivation) [3, 8]: −0.039
τ(0) of exponential fit to τclose(V) (tail current deactivation) [3, 8]: 65.13 ms
effect on whole-cell current when added to the intracellular solution ([3]; 100 μM in intracellular pH 6.4 solution (unpublished data)): no evident reduction
reduction of potency in the presence of internal TEA ([3]; 200 μM internal TEA): ~50%
current blocked [3, 9]: 39 ± 3%
τblock [3, 9]: 86 ± 5 ms
effect of external TEA on the block ([3]; 7 mM external TEA): did not affect
current blocked [3, 10]: 77 ± 2%
τblock [3, 10]: 35 ± 4 ms
slope of logIC50 versus difference between pHext and pHint ([3]; linear fit): −0.86
slope of linear fit of τblock^−1 versus concentration ([3]; nonsaturating concentrations, 80 mV): 2.5 s^−1μM^−1
slope of linear fit of τblock^−1 versus concentration ([3]; pHext 7.4, pHint 6.4): 12.6 s^−1μM^−1
time constant of block washout ([3]; pHext 7.4, pHint 6.4): 46 ± 8 s
slope of linear fit of τblock^−1 versus concentration ([3]; pHext 7.4, pHint 7.4): 3.4 s^−1μM^−1
time constant of block washout ([3]; pHext 7.4, pHint 7.4): 19 ± 6 s
slope of linear fit of τblock^−1 versus concentration ([3]; pHext 7.4, pHint 8.4): 0.9 s^−1μM^−1
time constant of block washout ([3]; pHext 7.4, pHint 8.4): 6 ± 1 s
Hill coefficient of fit to τblock versus concentration ([3]; whole-cell, 80 mV): 1.27
time constant of current decay (τblock) at the IC50 concentration ([3]; whole-cell, 80 mV): ~50 ms
τblock, maximum of Hill fit ([3]; whole-cell, 80 mV): 86.7 ms
τblock, minimum of Hill fit ([3]; whole-cell, 80 mV): 11.6 ms
fraction of the membrane electric field sensed at the binding site ([3]; z = 1, fit of IC50 versus test potential): 39%
effect on current, direct application to inside-out patches ([6]; 25 μM, bath pH 6.0, 80 mV): complete current suppression
time constant of block in inside-out patches ([6]; bath pH 6.0, pipette pH 7.4, 80 mV): 155 ms
reversal of block on 2-s washout during the depolarization ([6]; inside-out patches): fully reversed
time constant of block (equilibration of neutral drug) in outside-out patches ([2]; bath pH 6.0, pipette pH 7.4): 182 ms
inhibition at 25 µM ([2]; read-out: current inhibition in outside-out patches): ~30%
Compound: CN(C)CCCN1c2ccccc2CCc2ccccc21 [imipramine]
effect on proliferation rate [7]: significant reduction
